Assay outcomes as filed in PubChem BioAssay.
Hck-Nef inh: inhibitors of Nef-activated human Hck kinase, primary screen, biochemical, Z-Lyte FRET, 384-well, Hck-YEEI | Recombinant Hck-YEEI plus Nef, Z-Lyte FRET kinase assay | AID 463187, 2010 | 0.68% of 220,000 active | inhibition, % at 20 µM | Tyrosine-protein kinase HCK (Homo sapiens), P08631;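 active = Hck-Nef kinase inhibition above about 50%, limit read from the data; inactive = inhibition below that limit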;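 also: 0% = DMSO with Hck plus Nef and 100% = Hck alone without Nef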
Biofilm kill mix: clotrimazole potentiators killing C. albicans biofilm, primary screen, 4-compound mixtures | C. albicans biofilm persisters + clotrimazole, fluorescence viability; primary screen in compound mixtures of four per well | inhibition, % at 7.6 µM | 0.02% of 120,000 active | AID 1242, 2008;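 active = inhibition above 30.3% in the primary screen of four-compound pools, then above 30% when the compound was retested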;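 also: compounds exposed to preformed 24 h biofilms for 48 h; 0% = untreated biofilm control and 100% = clotrimazole plus chlorhexidine kill blank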
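Assay system: C. albicans biofilms / Medium: RPMI/MOPS medium, pH 7.0 / Schedule: biofilm formation 24 h, compound exposure 48 h, 37 °C / Measured by: Alamar Blue fluorescence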
RAM network inh: inhibitors of the yeast RAM network, primary screen, dse1pr::URA3 reporter, 5-FOA selection. 1.8% of 190,000 active. S. cerevisiae dse1pr::URA3 reporter, 5-FOA growth OD615, 2 d; analog-sensitive cbk1-as2 kinase mutant strain. AID 868, 2007. inhibition, % at 50 µM;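 active = inhibition above a set limit, 3 SD over mean compound inhibition, cut at about 8.4% in these data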;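 also: 0% = DMSO-only wells with no growth and 100% = 10 µM 1-NA-PP1 full growth; inhibition rescues growth on 5-FOA so higher OD means more RAM inhibition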
WT yeast gro inh: growth inhibition of WT strain, primary screen, mitochondrial fusion inhibitor project, WT and mutant strains, chemical genetic | inhibition, % at 10 µM | mitochondrial fusion phenotypic screen | 2.1% of 190,000 active | AID 1362, 2008; in the data active = inhibition above about 58%; tested in S. cerevisiae
NCF1 inh: p47phox/p22phox peptide binding inhibitors, primary screen, biochemical, uHTS, NADPH oxidase regulatory subunit. 0.53% of 220,000 active. inhibition, % at 24.7 µM. Neutrophil cytosol factor 1 (Homo sapiens), P14598. fluorescence polarization, 2 h;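 active = inhibition above about 30%, limit read from the data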;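 also: 0% = p47phox with labelled peptide and 100% = labelled peptide alone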
Target sequence (P14598 whole entry, looked up): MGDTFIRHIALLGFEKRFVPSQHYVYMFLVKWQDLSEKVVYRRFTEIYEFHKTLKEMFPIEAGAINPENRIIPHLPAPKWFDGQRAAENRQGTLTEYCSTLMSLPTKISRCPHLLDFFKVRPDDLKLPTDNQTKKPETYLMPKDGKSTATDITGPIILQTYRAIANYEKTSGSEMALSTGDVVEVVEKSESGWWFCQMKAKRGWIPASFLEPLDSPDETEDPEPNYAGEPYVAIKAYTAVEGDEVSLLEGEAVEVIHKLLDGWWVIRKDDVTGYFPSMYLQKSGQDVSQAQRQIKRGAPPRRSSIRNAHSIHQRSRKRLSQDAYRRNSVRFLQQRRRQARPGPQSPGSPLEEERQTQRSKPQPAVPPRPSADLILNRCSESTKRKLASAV
Arbovirus anti: antivirals against arbovirus infection, primary screen, cell-based, full library, 10K replicate subset; arbovirus infection cell-based antiviral screen; inhibition, % at 10 µM; 0.37% of 200,000 active; AID 1251, 2008; in the data active = inhibition above about 30%
An asterisk follows results filed as active; x = no result shown. An excerpt weighted towards active compounds, which were near 4.6% of everything screened.

SMILES	Hck-Nef inh	Biofilm kill mix	RAM network inh	WT yeast gro inh	NCF1 inh	Arbovirus anti
COc1ccc(S(=O)(=O)N2c3cc(C)ccc3OCC2C(C)(C)C)cc1 (stereo not given)	1.2	x	4.6	0.7	1.8	-11.0
Cc1ccc(NC(=S)Nc2ccc3nc(-c4ccccn4)c(-c4ccccn4)nc3c2)cc1C	9.1	-2.9	-0.1	25.0	112.2*	6.9
CC1CC(C)CN(C(=O)C(C)N(C)CC(=O)Nc2ccc(Cl)cc2)C1 (stereo not given)	-10.0	10.2	0.2	4.2	x	9.0
COc1ccc2c(-c3cc4ccc(OCc5ccc(F)cc5)cc4oc3=O)cc(=O)oc2c1	-2.3	22.9	1.9	-3.6	37.2*	-10.4
COc1ccc2nc(COC(=O)c3cccs3)c(C(C)=O)[n+]([O-])c2c1	-6.3	-4.4	x	x	-19.2	x
CCOC(=O)N1CCN(C(=O)Cc2ccc(-n3c(=O)[nH]c4ccccc4c3=O)cc2)CC1	1.5	x	1.3	-2.2	-14.7	6.5
O=C(CCc1ccccc1)NC(=S)Nc1ccccc1Br	-2.6	8.2	1.1	75.0*	4.0	-7.6
CCN=C1SC(CC(=O)NCCc2ccc(OC)cc2)C(=O)N1CC (stereo not given)	-0.7	x	0.9	11.2	-26.2	-3.0
CCOP(=O)(OCC)c1nc(/C=C/c2ccccc2)oc1NCc1ccccc1	24.7	x	1.3	83.3*	-5.2	-6.9
CCOC(=O)c1ccc(N=C2SC(C(=O)NCCc3ccccc3)CC(=O)N2C)cc1 (stereo not given)	-6.5	-8.5	9.5*	2.4	-0.5	-5.4
Cc1c(Cl)cccc1NC(=O)c1cc(-c2ccccc2O)n[nH]1	-1.1	x	3.6	67.9*	-4.7	30.5*
COc1cc(OC)cc(C(=O)N2CCC(n3c(C)nc4cc(F)ccc43)CC2)c1	0.5	x	0.0	68.7*	-12.8	10.3
CCSc1nn2c(=O)c3ccccc3nc2s1	14.9	x	5.0	3.7	-8.8	2.2
Clc1ccc(OCCOCCN2CCc3ccccc3C2)c(Cl)c1	-0.9	1.4	-1.0	69.9*	-13.7	-21.4
CN(c1ccc(OCC(=O)OCC(=O)Nc2c(F)c(F)c(F)c(F)c2F)cc1)S(=O)(=O)c1ccc(F)cc1	-2.9	13.8	4.5	18.3	-53.2	3.1
Cc1sc(NC(=O)c2ccco2)c(C(c2cccnc2)N2CCN(c3ccc(F)cc3)CC2)c1C (stereo not given)	-1.9	x	8.4*	55.9	-7.1	-2.7
Cc1cc(NO)c(C(C)C)cc1N=O	-1.8	2.5	1.0	-32.8	-5.3	-3.0
CCCC(=O)NC(=S)Nc1ccc(NC(=O)C(C)C)c(OC)c1	1.5	7.9	1.0	11.6	-2.1	4.3
CCOc1cc(S(=O)(=O)N2CCCCC2)ccc1Cl	-3.4	x	-0.5	6.2	5.0	1.3
CCCn1nc(C(=O)Nc2cccc(C(=O)OC)c2)c2ccccc2c1=O	-2.2	x	8.9*	14.4	-17.4	-16.5
Cc1cccc(OCCCC(=O)Nc2ccc3c(c2)OCO3)c1	-1.1	x	1.5	73.7*	-6.6	-16.8
CC(=O)c1ccc(NC(=O)C2CC(c3ccc(F)cc3)=NO2)cc1 (stereo not given)	3.5	x	3.5	-2.1	6.2	11.0
CCOC(=O)C(C)c1nc2ccccc2[nH]c1=O (stereo not given)	4.8	x	-1.6	72.8*	-5.6	1.4
CCCn1c(C)cc(C(=O)CSc2nc3ccccc3c(=O)n2Cc2ccco2)c1C	2.9	14.2	9.3*	-58.1	-18.6	5.8
CC1(C)CC(=O)C(C=Nc2ccc3cn[nH]c3c2)=C(O)C1	-0.1	x	1.5	6.5	3.8	3.9
SMILES	Hck-Nef inh	Biofilm kill mix	RAM network inh	WT yeast gro inh	NCF1 inh	Arbovirus anti
CCCc1ccc(Oc2c(-c3ccc(O)c(C)c3O)n[nH]c2C)cc1	-0.8	x	9.1*	89.7*	-10.5	-14.3
CC12CCC(C)(c3nc4ccccc4nc31)C2(C)C	18.9	19.6	-0.3	1.9	6.2	1.1
COC(=O)c1ccsc1NC(=O)C1COc2ccccc2O1 (stereo not given)	2.0	x	2.2	5.5	-6.0	31.5*
Cc1cc(NC(=S)N(Cc2ccc(Cl)cc2)Cc2ccc(C(=O)O)cc2)ccc1Cl	28.6	17.9	4.5	70.9*	-14.6	-2.0
CS(=O)(=O)c1ccc2nc(NC(=O)c3ccc(NS(=O)(=O)c4ccc(F)c(F)c4)cc3)sc2c1	39.1	11.3	x	x	-20.0	x
CCNC(=S)N(Cc1ccco1)Cc1cc2cc(OCC)ccc2[nH]c1=O	12.8	15.9	9.7*	5.0	0.5	6.8
Cc1nnc(NC(=O)c2c(-c3ccccc3)noc2C)s1	1.5	x	1.1	10.5	-10.3	2.1
CC1CCN(c2ncnc3c2cnn3Cc2ccc(Cl)cc2)CC1	-2.7	x	0.3	63.1*	-7.2	-0.2
COc1ccc2ccccc2c1/C=N/N1C(=O)CSC1=S	15.8	16.4	0.1	-0.9	-88.9	31.6*
C=C(C)C1CC=C(C)/C(=N/NC(=O)c2ccc(NC(=O)c3cccc(C)c3)cc2)C1 (stereo not given)	-1.7	x	-0.4	27.0	36.8*	7.6
COc1ccc(/C=C/c2nc(-c3ccccc3O)n[nH]2)cc1	-0.8	4.0	8.8*	53.5	-46.0	7.1
COc1ccc(CCn2nnnc2C(C(C)C)N2CCN(c3ncccn3)CC2)cc1OC (stereo not given)	1.8	x	1.9	61.8*	-12.9	15.3
O=C(c1cc(COc2ccc(F)cc2F)on1)N1CCCC(c2ccccc2)C1 (stereo not given)	42.6	22.4	6.3	45.0	-6.8	-10.3
CN1CCN(c2ccc(-c3ccc4ccccc4n3)cc2)CC1	-5.6	-5.3	0.2	72.8*	-4.5	-19.2
CC(C)(C)c1ccc(S(=O)(=O)NCCc2ccncc2)cc1	3.9	x	0.1	x	1.3	11.5
COc1cccc(CC2(CO)CCCN(Cc3c(C)cc(C)cc3-n3cccn3)C2)c1 (stereo not given)	2.0	15.6	-1.0	15.1	-26.6	-20.0
CC(C)(C)c1ccc(COc2ccsc2C(=O)O)cc1	20.5	22.8	1.6	4.1	0.3	8.1
Cc1ccc(N(C(=O)Cc2cccs2)C(C(=O)NC2CCCCC2)c2ccccn2)cc1C (stereo not given)	-42.2	9.6	1.3	16.9	-11.6	-27.4
C/C(=N\NC(=O)CC1N=C(Cc2ccccc2)NNC1=O)c1ccc(Cl)cc1Cl (stereo not given)	-0.3	x	1.3	-2.9	-6.5	-17.0
COc1ccc(CNC(=O)c2c(C)oc3c2C(=O)c2ccccc2C3=O)cc1	-1.2	15.5	2.6	58.0	5.8	-34.7
O=C(CCCCCn1c(=S)[nH]c2ccc(Br)cc2c1=O)NCC1CCCO1 (stereo not given)	9.8	x	0.9	6.2	-6.9	-3.4
